Experimental data pooled from the literature.
Each line is one published result; the experiments were not run side by side.
Cell line: MDA-MB-231
Effect on: cell growth or viability

SMILES | technique | tested at | time | measurement | result
COc1ccc2/c(=N/c3ccccc3NC(=O)[C@@H](N)C(C)(C)C)cc(-c3ccc4c(c3)OCO4)oc2c1 | CCK-8 | 1 µM |  | inhibition | 7.49%
CCN(CC)CCNC(=O)c1c(C)[nH]c(/C=C2\C(=O)Nc3ccc(F)cc32)c1C | MTT |  | 72 h | EC50 | 3.4 µM
O=C(Nc1ccc(Oc2nc3ccccc3n3cnnc23)cc1)Nc1cccc(Cl)c1 | MTT | 3.125 µM | 24 h | viability | 100%
Cc1ccc(-c2nn(-c3ccccc3)cc2C=Nc2c(N)nc(S)nc2O)cc1 |  |  | 48 h | CC50 | 14.3 µM
COc1ccc2/c(=N/c3ccccc3NC(=O)[C@H](C)N)cc(-c3ccc4c(c3)OCCO4)oc2c1 | CCK-8 | 1 µM |  | inhibition | 13.8%
O=C(NN=Cc1ccc(Cl)cc1)C1CC(=O)N(c2ccc(F)cc2F)C1 (centres unmarked) | MTT |  | 72 h | EC50 | 29.9 µM
NCCC(=O)Nc1ccc(/N=c2\cc(-c3ccc4c(c3)OCO4)oc3ccccc23)cc1 | CCK-8 | 1 µM |  | inhibition | 5.95%
COc1cccc2c1C(=O)c1c(O)c3c(c(O)c1C2=O)C[C@@](O)(C(=O)CO)C[C@@H]3O[C@H]1C[C@H](N)[C@H](O)[C@H](C)O1 | MTT |  | 72 h | EC50 | 0.022 µM
COc1cccc(NC(=O)Nc2ccc(Oc3nc4ccccc4n4cnnc34)cc2)c1 | MTT | 3.125 µM | 24 h | viability | 91.5%
Nc1nc(S)nc(O)c1N=Cc1cn(-c2ccccc2)nc1-c1ccccc1 |  |  | 48 h | CC50 | > 20 µM
O=C(Nc1ccc(Cl)cc1)Nc1ccc(Oc2nc3ccccc3n3cnnc23)cc1 | MTT | 100 µM | 24 h | viability | 46.6%
COCCC(=O)Nc1ccccc1/N=c1\cc(-c2ccc3c(c2)OCO3)oc2ccccc12 | CCK-8 | 1 µM |  | inhibition | 8.73%
COc1cccc2c1C(=O)c1c(O)c3c(c(O)c1C2=O)C[C@@](O)(C(=O)CO)C[C@@H]3O[C@H]1C[C@H](N)[C@H](O)[C@H](C)O1 | MTT |  | 24 h | IC50 | 6.08 µM
O=C(Nc1ccccc1)Nc1ccc(Oc2nc3ccccc3n3cnnc23)cc1 | MTT | 50 µM | 24 h | viability | 59.2%
